Experimental data reported in ChEMBL document CHEMBL3352573 (Bioorg Med Chem, 2014).

Target: Melanocortin receptor 4 (Homo sapiens, UniProt P32245)
Test: Displacement of Eu-DTPA-NDP-a-MSH chelate from human melanocortin-4 receptor expressed in HEK293 cells after 1 hr by competitive DELFIA assay
Assay type: cell-based
Procedure, shortened: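 HEK293 cells stably carrying hMC4R (pcDNA3.1) were grown in DMEM plus 10% FBS, seeded at 12,000 cells/well and cultured 3 days. Whole cells were competed with unlabeled ligand against 10 nM (final) Eu-DTPA-NDP-α-MSH in binding medium (DMEM, 1 mM 1,10-phenanthroline, bacitracin, leupeptin, 0.3% BSA) for 1 h at 37 °C, in quadruplicate. EC50 and Hill slope came from variable-slope sigmoidal fits.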

Sequence of Melanocortin receptor 4 (P32245 whole entry): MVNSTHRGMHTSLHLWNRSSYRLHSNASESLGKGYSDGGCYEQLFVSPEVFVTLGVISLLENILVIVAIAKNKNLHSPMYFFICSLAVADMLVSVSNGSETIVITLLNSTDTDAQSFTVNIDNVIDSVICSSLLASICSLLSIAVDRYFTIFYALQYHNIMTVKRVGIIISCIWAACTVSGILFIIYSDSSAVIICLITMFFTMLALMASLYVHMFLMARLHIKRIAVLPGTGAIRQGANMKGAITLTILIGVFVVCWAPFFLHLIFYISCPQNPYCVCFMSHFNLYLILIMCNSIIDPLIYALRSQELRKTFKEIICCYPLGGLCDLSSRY

Row | EC50 [nM] | SMILES
1 | 4.1 | CCCC[C@H](NC(=O)CNC(=O)[C@@H]1CCCN1C(=O)CNC(=O)[C@@H]1CCCN1C(=O)CNC(=O)[C@@H]1CCCN1C(=O)CNC(=O)[C@@H]1CCCN1C(=O)CNC(=O)[C@@H]1CCCN1C(=O)CNC(=O)[C@@H]1CCCN1C(=O)[C@H](Cc1c[nH]c2ccccc12)NC(=O)[C@H](CCCNC(=N)N)NC(=O)[C@@H](Cc1ccccc1)NC(=O)[C@H](Cc1cnc[nH]1)NC(=O)[C@H](CCC(=O)O)NC(=O)[C@H](CCCC)NC(=O)[C@H](CO)NC(C)=O)C(=O)N[C@H]1CC(=O)NCCCC[C@@H](C(N)=O)NC(=O)[C@H](Cc2c[nH]c3ccccc23)NC(=O)[C@H](CCCNC(=N)N)NC(=O)[C@@H](Cc2ccc3ccccc3c2)NC(=O)[C@H](Cc2cnc[nH]2)NC1=O
2 | 2 | CCCC[C@H](NC(=O)CNC(=O)[C@@H]1CCCN1C(=O)CNC(=O)[C@@H]1CCCN1C(=O)CNC(=O)[C@@H]1CCCN1C(=O)CNC(=O)[C@@H]1CCCN1C(=O)CNC(=O)[C@@H]1CCCN1C(=O)CNC(=O)[C@@H]1CCCN1C(=O)CNC(=O)[C@@H]1CCCN1C(=O)CNC(=O)[C@@H]1CCCN1C(=O)CNC(=O)[C@@H]1CCCN1C(=O)[C@H](Cc1c[nH]c2ccccc12)NC(=O)[C@H](CCCNC(=N)N)NC(=O)[C@@H](Cc1ccccc1)NC(=O)[C@H](Cc1cnc[nH]1)NC(=O)[C@H](CCC(=O)O)NC(=O)[C@H](CCCC)NC(=O)[C@H](CO)NC(C)=O)C(=O)N[C@H]1CC(=O)NCCCC[C@@H](C(N)=O)NC(=O)[C@H](Cc2c[nH]c3ccccc23)NC(=O)[C@H](CCCNC(=N)N)NC(=O)[C@@H](Cc2ccc3ccccc3c2)NC(=O)[C@H](Cc2cnc[nH]2)NC1=O

Test system: not listed separately
Test: Retention time of the compound by reverse-phase HPLC method
Assay type: physicochemical
Procedure, shortened: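 Analytical reverse-phase HPLC on a C18 column (Jupiter 5U C18 300A), 10–40% acetonitrile with 0.1% TFA linear over 30 min at 1 mL/min, UV detection at 220 and 280 nm.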

Row | SMILES | Retention_time [min]
3 | CCCC[C@H](NC(=O)CNC(=O)[C@@H]1CCCN1C(=O)CNC(=O)[C@@H]1CCCN1C(=O)CNC(=O)[C@@H]1CCCN1C(=O)CNC(=O)[C@@H]1CCCN1C(=O)CNC(=O)[C@@H]1CCCN1C(=O)CNC(=O)[C@@H]1CCCN1C(C)=O)C(=O)N[C@H]1CC(=O)NCCCC[C@@H](C(N)=O)NC(=O)[C@H](Cc2c[nH]c3ccccc23)NC(=O)[C@H](CCCNC(=N)N)NC(=O)[C@@H](Cc2ccc3ccccc3c2)NC(=O)[C@H](Cc2cnc[nH]2)NC1=O | 11.9
4 | CCCC[C@H](NC(=O)CNC(=O)[C@@H]1CCCN1C(=O)CNC(=O)[C@@H]1CCCN1C(=O)CNC(=O)[C@@H]1CCCN1C(=O)CNC(=O)[C@@H]1CCCN1C(=O)CNC(=O)[C@@H]1CCCN1C(=O)CNC(=O)[C@@H]1CCCN1C(=O)CNC(=O)[C@@H]1CCCN1C(=O)CNC(=O)[C@@H]1CCCN1C(=O)CNC(=O)[C@@H]1CCCN1C(C)=O)C(=O)N[C@H]1CC(=O)NCCCC[C@@H](C(N)=O)NC(=O)[C@H](Cc2c[nH]c3ccccc23)NC(=O)[C@H](CCCNC(=N)N)NC(=O)[C@@H](Cc2ccc3ccccc3c2)NC(=O)[C@H](Cc2cnc[nH]2)NC1=O | 11.9
5 | CCCC[C@H](NC(=O)CNC(=O)[C@@H]1CCCN1C(=O)CNC(=O)[C@@H]1CCCN1C(=O)CNC(=O)[C@@H]1CCCN1C(=O)CNC(=O)[C@@H]1CCCN1C(=O)CNC(=O)[C@@H]1CCCN1C(=O)CNC(=O)[C@@H]1CCCN1C(=O)CNC(=O)[C@@H]1CCCN1C(=O)CNC(=O)[C@@H]1CCCN1C(=O)CNC(=O)[C@@H]1CCCN1C(=O)CNC(=O)[C@@H]1CCCN1C(=O)CNC(=O)[C@@H]1CCCN1C(=O)CNC(=O)[C@@H]1CCCN1C(C)=O)C(=O)N[C@H]1CC(=O)NCCCC[C@@H](C(N)=O)NC(=O)[C@H](Cc2c[nH]c3ccccc23)NC(=O)[C@H](CCCNC(=N)N)NC(=O)[C@@H](Cc2ccc3ccccc3c2)NC(=O)[C@H](Cc2cnc[nH]2)NC1=O | 11.9
6 | CCCC[C@H](NC(=O)COCC(=O)NCCCOCCOCCOCCCNC(=O)CNC(=O)[C@@H]1CCCN1C(=O)CNC(=O)[C@@H]1CCCN1C(=O)CNC(=O)[C@@H]1CCCN1C(=O)COCC(=O)NCCCOCCOCCOCCCNC(C)=O)C(=O)N[C@H]1CC(=O)NCCCC[C@@H](C(N)=O)NC(=O)[C@H](Cc2c[nH]c3ccccc23)NC(=O)[C@H](CCCNC(=N)N)NC(=O)[C@@H](Cc2ccc3ccccc3c2)NC(=O)[C@H](Cc2cnc[nH]2)NC1=O | 12.3
7 | CCCC[C@H](NC(=O)COCC(=O)NCCCOCCOCCOCCCNC(C)=O)C(=O)N[C@H]1CC(=O)NCCCC[C@@H](C(N)=O)NC(=O)[C@H](Cc2c[nH]c3ccccc23)NC(=O)[C@H](CCCNC(=N)N)NC(=O)[C@@H](Cc2ccc3ccccc3c2)NC(=O)[C@H](Cc2cnc[nH]2)NC1=O | 12.5
8 | CCCC[C@H](NC(=O)COCC(=O)NCCCOCCOCCOCCCNC(=O)COCC(=O)NCCCOCCOCCOCCCNC(C)=O)C(=O)N[C@H]1CC(=O)NCCCC[C@@H](C(N)=O)NC(=O)[C@H](Cc2c[nH]c3ccccc23)NC(=O)[C@H](CCCNC(=N)N)NC(=O)[C@@H](Cc2ccc3ccccc3c2)NC(=O)[C@H](Cc2cnc[nH]2)NC1=O | 12.5
9 | CCCC[C@H](NC(C)=O)C(=O)N[C@H]1CC(=O)NCCCC[C@@H](C(=O)N2CCC[C@H]2C(=O)NCC(=O)N2CCC[C@H]2C(=O)NCC(=O)N2CCC[C@H]2C(=O)NCC(=O)N2CCC[C@H]2C(=O)NCC(=O)N2CCC[C@H]2C(=O)NCC(=O)N2CCC[C@H]2C(=O)NCC(=O)N2CCC[C@H]2C(=O)NCC(=O)N2CCC[C@H]2C(=O)NCC(=O)N2CCC[C@H]2C(=O)NCC(=O)N2CCC[C@H]2C(=O)NCC(=O)N2CCC[C@H]2C(=O)NCC(=O)N2CCC[C@H]2C(=O)NCC(=O)N[C@@H](CCCC)C(=O)N[C@H]2CC(=O)NCCCC[C@@H](C(N)=O)NC(=O)[C@H](Cc3c[nH]c4ccccc34)NC(=O)[C@H](CCCNC(=N)N)NC(=O)[C@@H](Cc3ccc4ccccc4c3)NC(=O)[C@H](Cc3cnc[nH]3)NC2=O)NC(=O)[C@H](Cc2c[nH]c3ccccc23)NC(=O)[C@H](CCCNC(=N)N)NC(=O)[C@@H](Cc2ccc3ccccc3c2)NC(=O)[C@H](Cc2cnc[nH]2)NC1=O | 13.1
10 | CCCC[C@H](NC(=O)CNC(=O)[C@@H]1CCCN1C(=O)CNC(=O)[C@@H]1CCCN1C(=O)CNC(=O)[C@@H]1CCCN1C(=O)CNC(=O)[C@@H]1CCCN1C(=O)CNC(=O)[C@@H]1CCCN1C(=O)CNC(=O)[C@@H]1CCCN1C(=O)[C@H](Cc1c[nH]c2ccccc12)NC(=O)[C@H](CCCNC(=N)N)NC(=O)[C@@H](Cc1ccccc1)NC(=O)[C@H](Cc1cnc[nH]1)NC(=O)[C@H](CCC(=O)O)NC(=O)[C@H](CCCC)NC(=O)[C@H](CO)NC(C)=O)C(=O)N[C@H]1CC(=O)NCCCC[C@@H](C(N)=O)NC(=O)[C@H](Cc2c[nH]c3ccccc23)NC(=O)[C@H](CCCNC(=N)N)NC(=O)[C@@H](Cc2ccc3ccccc3c2)NC(=O)[C@H](Cc2cnc[nH]2)NC1=O | 12
11 | CCCC[C@H](NC(=O)CNC(=O)[C@@H]1CCCN1C(=O)CNC(=O)[C@@H]1CCCN1C(=O)CNC(=O)[C@@H]1CCCN1C(=O)CNC(=O)[C@@H]1CCCN1C(=O)CNC(=O)[C@@H]1CCCN1C(=O)CNC(=O)[C@@H]1CCCN1C(=O)CNC(=O)[C@@H]1CCCN1C(=O)CNC(=O)[C@@H]1CCCN1C(=O)CNC(=O)[C@@H]1CCCN1C(=O)[C@H](Cc1c[nH]c2ccccc12)NC(=O)[C@H](CCCNC(=N)N)NC(=O)[C@@H](Cc1ccccc1)NC(=O)[C@H](Cc1cnc[nH]1)NC(=O)[C@H](CCC(=O)O)NC(=O)[C@H](CCCC)NC(=O)[C@H](CO)NC(C)=O)C(=O)N[C@H]1CC(=O)NCCCC[C@@H](C(N)=O)NC(=O)[C@H](Cc2c[nH]c3ccccc23)NC(=O)[C@H](CCCNC(=N)N)NC(=O)[C@@H](Cc2ccc3ccccc3c2)NC(=O)[C@H](Cc2cnc[nH]2)NC1=O | 12

The remaining lines, values ahead:

Row | Retention_time [min] | SMILES
12 | 13.2 | CCCC[C@H](NC(C)=O)C(=O)N[C@H]1CC(=O)NCCCC[C@@H](C(=O)N2CCC[C@H]2C(=O)NCC(=O)N2CCC[C@H]2C(=O)NCC(=O)N2CCC[C@H]2C(=O)NCC(=O)N2CCC[C@H]2C(=O)NCC(=O)N2CCC[C@H]2C(=O)NCC(=O)N2CCC[C@H]2C(=O)NCC(=O)N2CCC[C@H]2C(=O)NCC(=O)N2CCC[C@H]2C(=O)NCC(=O)N2CCC[C@H]2C(=O)NCC(=O)N[C@@H](CCCC)C(=O)N[C@H]2CC(=O)NCCCC[C@@H](C(N)=O)NC(=O)[C@H](Cc3c[nH]c4ccccc34)NC(=O)[C@H](CCCNC(=N)N)NC(=O)[C@@H](Cc3ccc4ccccc4c3)NC(=O)[C@H](Cc3cnc[nH]3)NC2=O)NC(=O)[C@H](Cc2c[nH]c3ccccc23)NC(=O)[C@H](CCCNC(=N)N)NC(=O)[C@@H](Cc2ccc3ccccc3c2)NC(=O)[C@H](Cc2cnc[nH]2)NC1=O
13 | 13.6 | CCCC[C@H](NC(C)=O)C(=O)N[C@H]1CC(=O)NCCCC[C@@H](C(=O)NCCCOCCOCCOCCCNC(=O)COCC(=O)N2CCC[C@H]2C(=O)NCC(=O)N2CCC[C@H]2C(=O)NCC(=O)N2CCC[C@H]2C(=O)NCC(=O)NCCCOCCOCCOCCCNC(=O)COCC(=O)N[C@@H](CCCC)C(=O)N[C@H]2CC(=O)NCCCC[C@@H](C(N)=O)NC(=O)[C@H](Cc3c[nH]c4ccccc34)NC(=O)[C@H](CCCNC(=N)N)NC(=O)[C@@H](Cc3ccc4ccccc4c3)NC(=O)[C@H](Cc3cnc[nH]3)NC2=O)NC(=O)[C@H](Cc2c[nH]c3ccccc23)NC(=O)[C@H](CCCNC(=N)N)NC(=O)[C@@H](Cc2ccc3ccccc3c2)NC(=O)[C@H](Cc2cnc[nH]2)NC1=O
14 | 14 | CCCC[C@H](NC(C)=O)C(=O)N[C@H]1CC(=O)NCCCC[C@@H](C(=O)NCCCOCCOCCOCCCNC(=O)COCC(=O)N[C@@H](CCCC)C(=O)N[C@H]2CC(=O)NCCCC[C@@H](C(N)=O)NC(=O)[C@H](Cc3c[nH]c4ccccc34)NC(=O)[C@H](CCCNC(=N)N)NC(=O)[C@@H](Cc3ccc4ccccc4c3)NC(=O)[C@H](Cc3cnc[nH]3)NC2=O)NC(=O)[C@H](Cc2c[nH]c3ccccc23)NC(=O)[C@H](CCCNC(=N)N)NC(=O)[C@@H](Cc2ccc3ccccc3c2)NC(=O)[C@H](Cc2cnc[nH]2)NC1=O
15 | 13.9 | CCCC[C@H](NC(C)=O)C(=O)N[C@H]1CC(=O)NCCCC[C@@H](C(=O)NCCCOCCOCCOCCCNC(=O)COCC(=O)NCCCOCCOCCOCCCNC(=O)COCC(=O)N[C@@H](CCCC)C(=O)N[C@H]2CC(=O)NCCCC[C@@H](C(N)=O)NC(=O)[C@H](Cc3c[nH]c4ccccc34)NC(=O)[C@H](CCCNC(=N)N)NC(=O)[C@@H](Cc3ccc4ccccc4c3)NC(=O)[C@H](Cc3cnc[nH]3)NC2=O)NC(=O)[C@H](Cc2c[nH]c3ccccc23)NC(=O)[C@H](CCCNC(=N)N)NC(=O)[C@@H](Cc2ccc3ccccc3c2)NC(=O)[C@H](Cc2cnc[nH]2)NC1=O
